Results: ChEMBL document CHEMBL4425110, “ICI 56,780 Optimization: Structure-Activity Relationship Studies of 7-(2-Phenoxyethoxy)-4(1H)-quinolones with Antimalarial Activity” (J Med Chem, 2016)

Tested on: Plasmodium falciparum
Experiment: Antimalarial activity against Plasmodium falciparum TM90-C2B
Assay type: functional, organism-based

Q: For `COC(=O)c1c[nH]c2cc(OCc3ccccc3)ccc2c1=O`, which EC50 is on record?
A: 8080 nM

Q: Which EC50 does the source give for `CCOc1ccc2[nH]cc(C(=O)OC)c(=O)c2c1` here?
A: > 10100 nM

Q: Which EC50 does the source give for `CCCCCc1cc2c(=O)c(C(=O)OC)c[nH]c2cc1OCCOc1ccccc1` here?
A: 68.7 nM

Q: With `COC(=O)c1c[nH]c2cc(F)ccc2c1=O` as the compound, how does the EC50 read?
A: 395 nM

Q: Which EC50 does the source give for `CCCCc1ccc2[nH]ccc(=O)c2c1` here?
A: > 12400 nM

Q: With `COC(=O)c1c[nH]c2ccc(OC)cc2c1=O` as the compound, how does the EC50 read?
A: > 10700 nM

Q: Which EC50 does the source give for `COC(=O)c1c[nH]c2cc(Cl)ccc2c1=O` here?
A: 5800 nM

Q: With `CCCCc1cc2c(=O)c(C(=O)NCC)c[nH]c2cc1OCCOc1ccccc1` as the compound, how does the EC50 read?
A: > 6120 nM

Q: For `COC(=O)c1c[nH]c2ccc(C(C)C)cc2c1=O`, which EC50 is on record?
A: > 10200 nM

Q: For `O=c1cc[nH]c2cc(OCCOc3ccccc3)ccc12`, which EC50 is on record?
A: 7680 nM

Q: With `CCc1ccc2[nH]cc(C(=O)OC)c(=O)c2c1` as the compound, how does the EC50 read?
A: > 10800 nM

Q: Which EC50 does the source give for `COC(=O)c1c[nH]c2ccc(-c3ccccc3)cc2c1=O` here?
A: 7180 nM

Q: For `COC(=O)c1c[nH]c2ccc(Oc3ccc(F)cc3)cc2c1=O`, which EC50 is on record?
A: 5710 nM

Q: Which EC50 does the source give for `COC(=O)c1c[nH]c2ccc(Oc3ccccc3)cc2c1=O` here?
A: 7060 nM

Q: With `CCCCc1cc2c(=O)c(C(=O)NC(C)C)c[nH]c2cc1OCCOc1ccccc1` as the compound, how does the EC50 read?
A: 5140 nM

Q: Which EC50 does the source give for `COC(=O)c1c[nH]c2cc(-c3ccccc3)ccc2c1=O` here?
A: 11300 nM

Q: With `CCCCc1cc2c(=O)c(C(C)=O)c[nH]c2cc1OCCOc1ccccc1` as the compound, how does the EC50 read?
A: 378 nM

Q: For `CCCc1cc2c(=O)c(C(=O)OC)c[nH]c2cc1OCCOc1ccccc1`, which EC50 is on record?
A: 42.4 nM

Tested on: not listed separately
Experiment: Liver blood index, ratio of EC50 for Plasmodium falciparum W2 to EC50 for Plasmodium berghei
Assay type: functional
Method in brief: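 Liver-stage EC50 measured in vitro against P. berghei. Liver blood index is the blood-stage EC50 divided by the P. berghei EC50, using either W2 or TM90-C2B as the blood-stage strain.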

Q: Which Ratio EC50 does the source give for `CCCCc1ccc2[nH]ccc(=O)c2c1` here?
A: 0.89

Q: For `COC(=O)c1c[nH]c2ccc(OC)cc2c1=O`, which Ratio EC50 is on record?
A: 6.05

Tested on: J774
Experiment: Cytotoxicity against mouse J774 cells
Assay type: cell-based

Q: With `COC(=O)c1c[nH]c2cc(OCc3ccccc3)ccc2c1=O` as the compound, how does the EC50 read?
A: 18900 nM

Q: With `CCOc1ccc2[nH]cc(C(=O)OC)c(=O)c2c1` as the compound, how does the EC50 read?
A: > 20000 nM

Q: Which EC50 does the source give for `CCCCCc1cc2c(=O)c(C(=O)OC)c[nH]c2cc1OCCOc1ccccc1` here?
A: > 20000 nM

Q: With `COC(=O)c1c[nH]c2cc(F)ccc2c1=O` as the compound, how does the EC50 read?
A: > 20000 nM

Q: With `CCCCc1ccc2[nH]ccc(=O)c2c1` as the compound, how does the EC50 read?
A: > 20000 nM

Q: With `COC(=O)c1c[nH]c2ccc(OC)cc2c1=O` as the compound, how does the EC50 read?
A: 6180 nM

Q: Which EC50 does the source give for `COC(=O)c1c[nH]c2cc(Cl)ccc2c1=O` here?
A: > 20000 nM

Q: With `CCCCc1cc2c(=O)c(C(=O)NCC)c[nH]c2cc1OCCOc1ccccc1` as the compound, how does the EC50 read?
A: > 20000 nM

Q: For `COC(=O)c1c[nH]c2ccc(C(C)C)cc2c1=O`, which EC50 is on record?
A: > 20000 nM

Q: For `O=c1cc[nH]c2cc(OCCOc3ccccc3)ccc12`, which EC50 is on record?
A: > 20000 nM

Q: For `CCc1ccc2[nH]cc(C(=O)OC)c(=O)c2c1`, which EC50 is on record?
A: > 20000 nM

Q: For `COC(=O)c1c[nH]c2ccc(-c3ccccc3)cc2c1=O`, which EC50 is on record?
A: > 20000 nM

Q: For `COC(=O)c1c[nH]c2ccc(Oc3ccc(F)cc3)cc2c1=O`, which EC50 is on record?
A: > 20000 nM

Q: Which EC50 does the source give for `COC(=O)c1c[nH]c2ccc(Oc3ccccc3)cc2c1=O` here?
A: > 20000 nM

Q: For `CCCCc1cc2c(=O)c(C(=O)NC(C)C)c[nH]c2cc1OCCOc1ccccc1`, which EC50 is on record?
A: > 20000 nM

Q: For `COC(=O)c1c[nH]c2cc(-c3ccccc3)ccc2c1=O`, which EC50 is on record?
A: > 20000 nM

Q: Which EC50 does the source give for `CCCc1cc2c(=O)c(C(=O)OC)c[nH]c2cc1OCCOc1ccccc1` here?
A: > 20000 nM

Tested on: Plasmodium falciparum
Experiment: Resistance index, ratio of EC50 for Plasmodium falciparum TM90-C2B to EC50 for Plasmodium falciparum W2
Assay type: functional

Q: Which “Ratio EC50” value does the source give for `COC(=O)c1c[nH]c2cc(OCc3ccccc3)ccc2c1=O` here?
A: 4.42

Q: Which “Ratio EC50” value does the source give for `CCOc1ccc2[nH]cc(C(=O)OC)c(=O)c2c1` here?
A: >34.6

Q: With `CCCCCc1cc2c(=O)c(C(=O)OC)c[nH]c2cc1OCCOc1ccccc1` as the compound, how does the “Ratio EC50” value read?
A: 375

Q: For `COC(=O)c1c[nH]c2cc(F)ccc2c1=O`, which “Ratio EC50” value is on record?
A: 15.1

Q: For `CCCCc1ccc2[nH]ccc(=O)c2c1`, which “Ratio EC50” value is on record?
A: >35.2

Q: For `COC(=O)c1c[nH]c2ccc(OC)cc2c1=O`, which “Ratio EC50” value is on record?
A: >22.2

Q: Which “Ratio EC50” value does the source give for `COC(=O)c1c[nH]c2cc(Cl)ccc2c1=O` here?
A: 2.46

Q: For `CCCCc1cc2c(=O)c(C(=O)NCC)c[nH]c2cc1OCCOc1ccccc1`, which “Ratio EC50” value is on record?
A: >29.7

Q: With `COC(=O)c1c[nH]c2ccc(C(C)C)cc2c1=O` as the compound, how does the “Ratio EC50” value read?
A: >28.8

Q: For `O=c1cc[nH]c2cc(OCCOc3ccccc3)ccc12`, which “Ratio EC50” value is on record?
A: 1.29

Q: With `CCc1ccc2[nH]cc(C(=O)OC)c(=O)c2c1` as the compound, how does the “Ratio EC50” value read?
A: >74.5

Q: Which “Ratio EC50” value does the source give for `COC(=O)c1c[nH]c2ccc(-c3ccccc3)cc2c1=O` here?
A: 3.44

Q: Which “Ratio EC50” value does the source give for `COC(=O)c1c[nH]c2ccc(Oc3ccc(F)cc3)cc2c1=O` here?
A: 48.8

Q: Which “Ratio EC50” value does the source give for `COC(=O)c1c[nH]c2ccc(Oc3ccccc3)cc2c1=O` here?
A: 18.5

Q: With `CCCCc1cc2c(=O)c(C(=O)NC(C)C)c[nH]c2cc1OCCOc1ccccc1` as the compound, how does the “Ratio EC50” value read?
A: 1.54

Q: For `COC(=O)c1c[nH]c2cc(-c3ccccc3)ccc2c1=O`, which “Ratio EC50” value is on record?
A: 4.41

Q: With `CCCCc1cc2c(=O)c(C(C)=O)c[nH]c2cc1OCCOc1ccccc1` as the compound, how does the “Ratio EC50” value read?
A: 39.1

Q: Which “Ratio EC50” value does the source give for `CCCc1cc2c(=O)c(C(=O)OC)c[nH]c2cc1OCCOc1ccccc1` here?
A: 270

Tested on: Plasmodium falciparum
Experiment: Antimalarial activity against Plasmodium falciparum W2
Assay type: functional, organism-based

Q: Which EC50 does the source give for `COC(=O)c1c[nH]c2cc(OCc3ccccc3)ccc2c1=O` here?
A: 1830 nM

Q: Which EC50 does the source give for `CCOc1ccc2[nH]cc(C(=O)OC)c(=O)c2c1` here?
A: 292 nM

Q: For `CCCCCc1cc2c(=O)c(C(=O)OC)c[nH]c2cc1OCCOc1ccccc1`, which EC50 is on record?
A: 0.183 nM

Q: Which EC50 does the source give for `COC(=O)c1c[nH]c2cc(F)ccc2c1=O` here?
A: 26.2 nM

Q: Which EC50 does the source give for `CCCCc1ccc2[nH]ccc(=O)c2c1` here?
A: 352 nM

Q: For `COC(=O)c1c[nH]c2ccc(OC)cc2c1=O`, which EC50 is on record?
A: 482 nM

Q: For `COC(=O)c1c[nH]c2cc(Cl)ccc2c1=O`, which EC50 is on record?
A: 2360 nM

Q: Which EC50 does the source give for `CCCCc1cc2c(=O)c(C(=O)NCC)c[nH]c2cc1OCCOc1ccccc1` here?
A: 206 nM

Q: For `COC(=O)c1c[nH]c2ccc(C(C)C)cc2c1=O`, which EC50 is on record?
A: 354 nM

Q: For `O=c1cc[nH]c2cc(OCCOc3ccccc3)ccc12`, which EC50 is on record?
A: 5960 nM

Q: With `CCc1ccc2[nH]cc(C(=O)OC)c(=O)c2c1` as the compound, how does the EC50 read?
A: 145 nM

Q: Which EC50 does the source give for `COC(=O)c1c[nH]c2ccc(-c3ccccc3)cc2c1=O` here?
A: 2090 nM

Q: With `COC(=O)c1c[nH]c2ccc(Oc3ccc(F)cc3)cc2c1=O` as the compound, how does the EC50 read?
A: 117 nM

Q: Which EC50 does the source give for `COC(=O)c1c[nH]c2ccc(Oc3ccccc3)cc2c1=O` here?
A: 381 nM

Q: Which EC50 does the source give for `CCCCc1cc2c(=O)c(C(=O)NC(C)C)c[nH]c2cc1OCCOc1ccccc1` here?
A: 3340 nM

Q: Which EC50 does the source give for `COC(=O)c1c[nH]c2cc(-c3ccccc3)ccc2c1=O` here?
A: 2560 nM

Q: For `CCCCc1cc2c(=O)c(C(C)=O)c[nH]c2cc1OCCOc1ccccc1`, which EC50 is on record?
A: 9.67 nM

Q: With `CCCc1cc2c(=O)c(C(=O)OC)c[nH]c2cc1OCCOc1ccccc1` as the compound, how does the EC50 read?
A: 0.157 nM

Tested on: Plasmodium berghei
Experiment: Antimalarial activity against Plasmodium berghei
Assay type: functional, organism-based
Method in brief: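 In vitro liver-stage (exoerythrocytic) assay against P. berghei; the value is the EC50 (nM).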

Q: For `CCCCCc1cc2c(=O)c(C(=O)OC)c[nH]c2cc1OCCOc1ccccc1`, which EC50 is on record?
A: < 0.56 nM

Q: With `COC(=O)c1c[nH]c2cc(F)ccc2c1=O` as the compound, how does the EC50 read?
A: > 100 nM

Q: With `CCCCc1ccc2[nH]ccc(=O)c2c1` as the compound, how does the EC50 read?
A: 395 nM

Q: Which EC50 does the source give for `COC(=O)c1c[nH]c2ccc(OC)cc2c1=O` here?
A: 79.6 nM

Q: With `O=c1cc[nH]c2cc(OCCOc3ccccc3)ccc12` as the compound, how does the EC50 read?
A: > 354 nM

Q: For `COC(=O)c1c[nH]c2ccc(-c3ccccc3)cc2c1=O`, which EC50 is on record?
A: > 179 nM

Q: With `CCCc1cc2c(=O)c(C(=O)OC)c[nH]c2cc1OCCOc1ccccc1` as the compound, how does the EC50 read?
A: < 0.06 nM
